ChEMBL document CHEMBL1212779, “Ceftobiprole is superior to vancomycin, daptomycin, and linezolid for treatment of experimental endocarditis in rabbits caused by methicillin-resistant Staphylococcus aureus” (Antimicrob Agents Chemother, 2010)
Converted amounts (≈) assume the structure as drawn.

Key:
Staphylococcus aureus [1] = assay: (§1) Antibacterial activity against methicillin-resistant Staphylococcus aureus COL infected New Zealand White rabbit aortic valve endocarditis model assessed as decrease in bacterial colony forming unit in kidney at 18 mg/kg, iv dosed every 24 hrs for 4 days (reference value: 4.4 +/- 1.0 log10CFU per gram tissue); assay type: functional
Staphylococcus aureus [2] = assay: as §1, with “spleen” for “kidney”, “5.1” for “4.4”, “0.9” for “1.0”; assay type: functional
Staphylococcus aureus [3] = assay: as §1, with “vegetation” for “kidney”, “8.4” for “4.4”, “0.7” for “1.0”; assay type: functional
Staphylococcus aureus [4] = assay: as §1, with “at 25” for “at 18”, “mg/kg, im” for “mg/kg, iv”, “every 8” for “every 24”; assay type: functional; details: route intramuscular
Staphylococcus aureus [5] = assay: as §1, with “in spleen” for “in kidney”, “at 25” for “at 18”, “mg/kg, im” for “mg/kg, iv”, “every 8” for “every 24”, “value: 5.1” for “value: 4.4”, “+/- 0.9” for “+/- 1.0”; assay type: functional; details: route intramuscular
Staphylococcus aureus [6] = assay: as §1, with “in vegetation” for “in kidney”, “at 25” for “at 18”, “mg/kg, im” for “mg/kg, iv”, “every 8” for “every 24”, “value: 8.4” for “value: 4.4”, “+/- 0.7” for “+/- 1.0”; assay type: functional; details: route intramuscular
Oryctolagus cuniculus [7] = assay: Plasma concentration in Staphylococcus aureus COL infected New Zealand White rabbit aortic valve endocarditis model at 25 mg/kg, im dosed every 8 hrs for 4 days; assay type: ADME, organism-based; parameters: dose 25 mg/kg, route intramuscular; details: in vivo
Method in brief: (§2)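 Rabbits with catheter-induced aortic valve endocarditis received about 1.5 × 10^7 CFU COL iv in 1 ml 0.9% saline 48 h after catheter placement. Dosing started 16–18 h post-infection. Plasma was sampled 1 h post-dose from at least three rabbits per group and assayed by HPLC against plasma standard curves. Each value is the mean of two determinations; detection limit ≤0.5 μg/ml.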

Staphylococcus aureus [8] = assay: as §1, with “in vegetation” for “in kidney”, “at 75” for “at 18”, “mg/kg, sc” for “mg/kg, iv”, “every 8” for “every 24”, “value: 8.4” for “value: 4.4”, “+/- 0.7” for “+/- 1.0”; assay type: functional; details: route subcutaneous
Staphylococcus aureus [9] = assay: as §1, with “in spleen” for “in kidney”, “at 75” for “at 18”, “mg/kg, sc” for “mg/kg, iv”, “every 8” for “every 24”, “value: 5.1” for “value: 4.4”, “+/- 0.9” for “+/- 1.0”; assay type: functional; details: route subcutaneous
Staphylococcus aureus [10] = assay: as §1, with “at 75” for “at 18”, “mg/kg, sc” for “mg/kg, iv”, “every 8” for “every 24”; assay type: functional; details: route subcutaneous
Oryctolagus cuniculus [11] = assay: Plasma concentration in Staphylococcus aureus COL infected New Zealand White rabbit aortic valve endocarditis model at 75 mg/kg, sc dosed every 8 hrs for 4 days; assay type: ADME, organism-based; parameters: dose 75 mg/kg, route subcutaneous; details: in vivo; method in brief: as §2
Staphylococcus aureus [12] = assay: Antibacterial activity against methicillin-resistant Staphylococcus aureus COL; assay type: functional
Staphylococcus aureus [13] = assay: as §1, with “spleen” for “kidney”, “30” for “18”, “12” for “24”, “5.1” for “4.4”, “0.9” for “1.0”; assay type: functional
Staphylococcus aureus [14] = assay: as §1, with “vegetation” for “kidney”, “30” for “18”, “12” for “24”, “8.4” for “4.4”, “0.7” for “1.0”; assay type: functional
Staphylococcus aureus [15] = assay: as §1, with “30” for “18”, “12” for “24”; assay type: functional
Oryctolagus cuniculus [16] = assay: Plasma concentration in Staphylococcus aureus COL infected New Zealand White rabbit aortic valve endocarditis model at 30 mg/kg, iv dosed every 12 hrs for 4 days; assay type: ADME, organism-based; parameters: dose 30 mg/kg, route intravenous; details: in vivo
Method in brief: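 Plasma was drawn 1 h after dosing from at least 3 rabbits and assayed by HPLC. Each value averages two determinations, read from plasma standard curves. The detection limit was ≤0.5 μg/ml.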

[17] = Half life in Staphylococcus aureus COL infected New Zealand White rabbit aortic valve endocarditis model at 30 mg/kg, iv dosed every 12 hrs for 4 days; assay type: ADME, organism-based, Oryctolagus cuniculus; parameters: dose 30 mg/kg, route intravenous; details: in vivo

Question: With `CCCCCCCCCC(=O)N[C@@H](Cc1c[nH]c2ccccc12)C(=O)N[C@H](CC(N)=O)C(=O)N[C@@H](CC(=O)O)C(=O)N[C@@H]1C(=O)NCC(=O)N[C@@H](CCCN)C(=O)N[C@@H](CC(=O)O)C(=O)N[C@H](C)C(=O)N[C@@H](CC(=O)O)C(=O)NCC(=O)N[C@H](CO)C(=O)N[C@@H]([C@H](C)CC(=O)O)C(=O)N[C@@H](CC(=O)c2ccccc2N)C(=O)O[C@@H]1C` as the compound, how does the log10CFU/g (Staphylococcus aureus [1]) read?
Answer: Its log10CFU/g is 2.6.

Question: And the log10CFU/g (Staphylococcus aureus [2])?
Answer: Its log10CFU/g is 2.3.

Question: And the log10CFU/g (Staphylococcus aureus [3])?
Answer: The log10CFU/g was 3.6.

Question: Which results are given for `Nc1nc(/C(=N/O)C(=O)N[C@@H]2C(=O)N3C(C(=O)O)=C(/C=C4\CCN([C@@H]5CCNC5)C4=O)CS[C@H]23)ns1` [CEFTOBIPROLE]?
Answer: log10CFU/g (Staphylococcus aureus [4]): 1.7; log10CFU/g (Staphylococcus aureus [5]): 1.8; log10CFU/g (Staphylococcus aureus [6]): 2.1; Cp (Oryctolagus cuniculus [7]): 14400 ng/mL

Question: With `CC(=O)NC[C@H]1CN(c2ccc(N3CCOCC3)c(F)c2)C(=O)O1` [LINEZOLID] as the compound, how does the log10CFU/g (Staphylococcus aureus [8]) read?
Answer: Its log10CFU/g is 5.9.

Question: And the log10CFU/g (Staphylococcus aureus [9])?
Answer: Its log10CFU/g is 2.9.

Question: And the log10CFU/g (Staphylococcus aureus [10])?
Answer: Its log10CFU/g is 2.5.

Question: And the Cp (Oryctolagus cuniculus [11])?
Answer: The Cp was 28200 ng/mL.

Question: For `CCOc1ccc2ccccc2c1C(=O)N[C@@H]1C(=O)N2[C@@H]1SC(C)(C)[C@@H]2C(=O)O` [NAFCILLIN], which MIC (Staphylococcus aureus [12]) is on record?
Answer: Its MIC is 256 µg/mL (≈ 618 µM).

Question: With `CN[C@H](CC(C)C)C(=O)N[C@H]1C(=O)N[C@@H](CC(N)=O)C(=O)N[C@H]2C(=O)N[C@H]3C(=O)N[C@H](C(=O)N[C@H](C(=O)O)c4cc(O)cc(O)c4-c4cc3ccc4O)[C@H](O)c3ccc(c(Cl)c3)Oc3cc2cc(c3O[C@@H]2O[C@H](CO)[C@@H](O)[C@H](O)[C@H]2O[C@H]2C[C@](C)(N)[C@H](O)[C@H](C)O2)Oc2ccc(cc2Cl)[C@H]1O` [VANCOMYCIN] as the compound, how does the log10CFU/g (Staphylococcus aureus [13]) read?
Answer: Its log10CFU/g is 3.3.

Question: What about the log10CFU/g (Staphylococcus aureus [14]) of the same compound?
Answer: The log10CFU/g was 5.9.

Question: And the log10CFU/g (Staphylococcus aureus [15])?
Answer: The log10CFU/g was 3.1.

Question: What about the Cp (Oryctolagus cuniculus [16]) of the same compound?
Answer: The Cp was 34000 ng/mL.

Question: What about the half-life [17] of the same compound?
Answer: Its half-life is 1.33 h.
